Screens deposited in PubChem BioAssay by several laboratories.
Hits are enriched below; roughly 1.1% of the tested compounds scored in any of these assays.
HER2 expr 66K: lowers expression of human Her2 kinase | hit rate 0.69% among 65,000 | AID 645 | HER2 level % of control, % at 10 µM | SKBR-3 HER2 protein level, AlphaScreen, 18-24 h; stronger effect = lower value | P04626;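 active = HER2 level under 5% of the carrier-only control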;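 note: 100% = DMSO carrier and 0% = 500 nM PU-H71 HSP90 inhibitor; lower value means stronger loss of Her2 protein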
HEK293 NFkB inh: inhibitors of the PMA/ionomycin-induced NF-kB reporter in HEK293 cells | HEK-293 NF-kB luciferase reporter, luminescence | inhibition, % at 3 µM | hit rate 0.21% among 62,000;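 active = inhibition above the mean of all tested compounds plus 3 SD, cut at about 40% in these data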;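 note: 0% = stimulated DMSO wells and 100% = 10 µM reference inhibitor 5653914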
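Timing: 1 h pretreatment, 16 h stimulation, 37 °C; system: HEK-293 cells with stable firefly luciferase reporter driven by four HIV NF-kB elements; doses: 3 µM once, 0.30% DMSO; measured by: luciferase luminescence; control set: DMSO and 10 µM reference inhibitor; repeats: single test; reagent: PMA plus ionomycin mix as NF-kB-activating stimulus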
JNK3 inh: inhibitors of human JNK3 kinase | hit rate 0.61% among 60,000 | inhibition, % at 8 µM | purified JNK3 kinase activity, HTS | AID 746; in the data active = inhibition above about 17%;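 note: 0% = DMSO and 100% = reference inhibitor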
AP ELISA ortho: alternative pathway complement inhibition, orthogonal assay; hit rate 0.08% among 62,000; inhibition, % at 5 µM; Human serum alternative complement pathway, LPS-coated ELISA, C3 deposition; tested in compound mixtures;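 active = inhibition above 30% in each of the two pooled mixtures holding the compound, so the lower value exceeds 30%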;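 note: 0% = serum in Mg-EGTA without compound and 100% = EDTA serum blank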
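Assay system: Human serum alternative complement pathway, C3 deposition on LPS-coated wells | Incubation: 1 h serum-compound exposure at 37 °C | Doses: 5 µM per compound in ten-compound mixtures | Read-out: Percent inhibition | Technique: ELISA with HRP anti-human C3 antibody, TMB substrate, absorbance 450 nm | Replication: Two pool placements per compound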
MT1-MMP txn act: activates MT1-MMP transcription; HT1080 MT1-MMP promoter luciferase reporter, luminescence, overnight; stronger effect = higher value; activation factor at 10 µM; hit rate 0.16% among 86,000;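 active = activation factor of at least 2 for MT1-MMP transcription at 10 µM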
* = called active by the depositor; nt = no result shown.

SMILES | HER2 expr 66K | HEK293 NFkB inh | JNK3 inh | AP ELISA ortho | MT1-MMP txn act
CC1=C(C(=O)OCc2ccccc2)C(c2ccccc2OS(=O)(=O)c2ccc(C)cc2)NC(=O)N1CCCC(=O)O (configuration not stated) | nt | nt | nt | nt | 1.1
CCOc1ccc(/C(O)=C2\C(=O)C(=O)N(c3cc(C)on3)C2c2ccccc2OC)cc1 (configuration not stated) | -22.0* | 13.3 | 21.1* | 30.1 | 1.2
CCC1(C)N=C(c2ccc3c(c2)OCO3)CC(c2ccccc2O)N1 (configuration not stated) | nt | nt | nt | nt | 2.4*
COCCn1nnnc1C(c1ccc(OC)cc1)N1CCC(C)CC1 (configuration not stated) | 112.0 | 8.5 | 6.5 | 24.2 | 1.2
CCCc1ccc(-c2ccc(F)c(N)c2)nc1 | 76.9 | 4.1 | 1.9 | 29.1 | nt
COC(=O)[C@@]1(Cc2ccc(OC)cc2)[C@H]2c3cc(C(=O)N(C)C)n(CCF)c3C[C@H]2CN1C(=O)c1ccccc1 | nt | nt | nt | nt | 1.2
COc1ccc(CC(=O)Nc2nc3ccccc3s2)cc1S(=O)(=O)N1CCOCC1 | 77.5 | 12.4 | 36.8* | 3.0 | 1
Clc1cccc2sc(N3CCOCC3)nc12 | 95.9 | -8.3 | 5.2 | 15.5 | 2.1*
CC(=O)c1cccc(NS(=O)(=O)c2ccc3c(c2)oc(=O)n3C)c1 | 94.7 | -1.6 | 3.9 | 6.9 | 1
Cc1c(CCC#N)c(N2CCN(C3CCCCC3)CC2)n2c(nc3ccccc32)c1C#N | -15.9* | nt | 3.6 | 8.1 | 1.1
c1coc(-c2nnc(NC3=NCCC3)o2)c1 | 111.9 | -11.6 | 11.4 | 5.3 | 1.6
CCOC(=O)NC(=O)CSc1ccccn1 | 83.9 | 5.4 | -8.8 | 13.2 | 1.1
O=c1c2c3c(sc2nc2sc(C4CC4)nn12)CCCC3 | 92.1 | -19.4 | 7.2 | 4.6 | 2*
COc1ccc2[nH]c3c(NCc4ccco4)ncnc3c2c1 | nt | nt | nt | nt | 2.1*
O=c1c2c(nc3cc(-c4cccc(Cl)c4)[nH]n13)CCC2 | nt | nt | nt | nt | 2*
Clc1ccc2oc(-c3ccccn3)nc2c1 | 102.8 | -27.2 | -1.3 | 38.1* | 1.3
CC(C)(C)OC(=O)NCCc1nnc(SCc2ccccc2Cl)o1 | 96.2 | 6.0 | -1.5 | 4.3 | 1.1
Cc1ccc(/C=N/c2sc3c(c2C#N)CCCCC3)o1 | 93.2 | -16.9 | -4.5 | 0.4 | 1.8
CC12CCCCC1(O)[N+](=O)C1=C(CCCC1)N2[O-] (configuration not stated) | -17.4* | 11.4 | 6.5 | 19.2 | 1
CS(=O)(=O)c1nc(-c2ccco2)cc(C(F)(F)F)n1 | -22.4* | 14.0 | nt | 6.3 | 1.3
COc1cccc(-c2cc(C(=O)O)no2)c1 | nt | nt | nt | nt | 1.1
O=C(c1ccc(F)cc1)N1CCN(C2CC3CCC2C3)CC1 (configuration not stated) | 146.5 | 20.4 | 3.3 | 6.3 | 0.9
COc1ccccc1-c1cc(C(F)(F)F)nc(S(C)(=O)=O)n1 | nt | nt | nt | nt | 1.1
Clc1cccc(-c2nnc(-c3ccccc3)o2)c1 | -8.2* | -43.8 | 4.5 | 10.7 | nt
COc1ccccc1NC(=O)c1sc(NC(=O)c2ccco2)c(C#N)c1C | nt | nt | nt | nt | 1
SMILES | HER2 expr 66K | HEK293 NFkB inh | JNK3 inh | AP ELISA ortho | MT1-MMP txn act
CCOC(=O)c1ccccc1NC(=O)Cn1cnc2c(cnn2C(C)(C)C)c1=O | 92.7 | 8.0 | 1.7 | 18.8 | 1
CN(c1ccc(C(=O)Nc2nccs2)cc1)S(=O)(=O)c1ccccc1 | 45.9 | 1.2 | 27.9* | -7.4 | 1.2
Nc1c(C(=O)Nc2ccccc2)sc2nc(-c3ccco3)ccc12 | -5.4* | 5.4 | 1.2 | 27.3 | 1.1
c1ccc(-c2cccc(-c3ccccn3)n2)nc1 | 54.3 | 86.3* | -2.1 | 12.3 | 0.6
CCN(CC)c1ccc(-c2nc3cnccn3c2NC2CCCC2)cc1 | nt | nt | nt | nt | 1.5
CCCC(=O)Nc1ccc(N2CCN(C(=O)c3ccccc3C)CC2)cc1 | 93.1 | -1.3 | 3.3 | -3.6 | 0.9
CCOC(=O)CCCc1sc(N)nc1-c1[nH]c(=O)[nH]c1C | 124.6 | 2.2 | 24.8* | 17.2 | 1
COc1cc(-c2nc(-c3ccc(NC(=O)c4ccc5c(c4)OCO5)cc3)no2)cc(OC)c1OC | -3.3* | 12.4 | 2.3 | 0.5 | 1.3
Clc1ccc(-c2ccc(-c3nn4c(-c5ccco5)nnc4s3)o2)cc1 | 124.7 | 3.5 | 9.3 | 12.6 | 0.9
CC(=O)Nc1ccc(NC(=O)C(C)Oc2ccccc2F)cc1 (configuration not stated) | 107.6 | 0.2 | 1.1 | 7.7 | 0.9
Cc1nc2nc(-c3ccco3)nn2c(C)c1Cl | -8.6* | -3.9 | 6.4 | -2.6 | 1.3
O=C(CCCn1c(=O)[nH]c2cc(Cl)ccc2c1=O)NCC1CCCO1 (configuration not stated) | 106.2 | 7.2 | 23.0* | 6.9 | 1.1
COc1ccc(C)cc1NC(=O)C1CC(=O)N(Cc2ccco2)C1 (configuration not stated) | 105.7 | 10.5 | 3.1 | -4.4 | 1.1
Cc1ccc(Nc2cc(-n3nc(C)cc3C)ncn2)cc1 | 132.3 | 1.3 | 30.5* | 13.5 | 1
Nc1ccn(-c2ccccc2)c(=O)c1 | 104.4 | 16.0 | -0.2 | 4.1 | 1.1
CC1CCCCC12NC(=O)N(CC(=O)NCCc1ccccn1)C2=O (configuration not stated) | 137.7 | 16.9 | -3.3 | nt | 1.1
CCN(CC)C(=O)CSc1ncnc2c1nnn2-c1ccc(OC)cc1 | 80.7 | 14.1 | 4.4 | 12.3 | 1.7
Cc1nnc(Sc2c(N)n(C)c(=O)n(C)c2=O)s1 | nt | nt | nt | nt | 0.9
O=S(=O)(Nc1ccc2c(c1)CCC2)c1cccs1 | -26.2* | 9.6 | -11.8 | -2.3 | 1.3
Brc1ccc(-c2nn3c(-c4ccco4)nnc3s2)o1 | 97.5 | 4.6 | 24.8* | 7.4 | 1.1
O=C(Nc1ccncc1)C1(c2ccccc2)CCCC1 | 116.1 | 8.7 | 4.6 | 39.0* | 1
Cc1nc(N)sc1-c1csc(Nc2ccccc2)n1 | nt | -8.5 | -2.4 | 10.1 | 2.3*
CCc1nnc(NC(=O)CSc2nnc(Cc3ccccc3)o2)s1 | 105.9 | -10.4 | -0.7 | 5.4 | 1
O=C(NCc1nc2ccccc2[nH]1)c1cccs1 | 80.2 | 0.4 | 28.5* | 20.6 | 1.4
Cc1nnc(Sc2nc(Sc3nnc(C)s3)nc(N3CCN(C)CC3)n2)s1 | -33.3* | 38.8 | 4.6 | 15.5 | 0.1
SMILES | HER2 expr 66K | HEK293 NFkB inh | JNK3 inh | AP ELISA ortho | MT1-MMP txn act
O=C1OCc2cc(NS(=O)(=O)c3cccs3)ccc21 | 111.5 | 6.8 | 7.9 | 20.1 | 1
Cc1cccc(Nc2nc(-c3cccs3)cs2)n1 | nt | nt | nt | nt | 2.3*
CCOC(=O)c1[nH]c(C)c(/C(O)=C2\C(=O)C(=O)N(CCCn3ccnc3)C2c2ccncc2)c1C (configuration not stated) | 91.2 | 21.0 | -3.2 | 8.0 | 1.2
CC(=O)Nc1nc(C)c(-c2csc(Nc3ccc(O)cc3)n2)s1 | 15.9 | 18.1 | 18.5* | 1.9 | 0.8
CCN(CC)c1ccc(NS(=O)(=O)c2ccc3c(c2)oc(=O)n3C)c(C)c1 | 64.9 | -2.1 | -11.5 | 7.3 | 1
O=C(Nc1cccc(O)c1)c1noc2c1CCc1ccccc1-2 | nt | nt | nt | nt | 1.5
